Screens from PubChem BioAssay.
T cruzi inh: T. cruzi replication inhibition; T. cruzi beta-gal in NIH3T3, luminescence, 90 h; inhibition, % (no concentration beside the values); actives 1.4% (n = 300,000);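 active = mean inhibition across valid replicates above about 55%, limit read from the data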;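 also: signal also drops with host cell toxicity which is not excluded here; 0% = plate median of DMSO wells and 100% = zero luminescence signal; higher percent means less beta-gal luminescence so fewer parasites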
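Incubation – ≥90 h infection period, 3 h prior cell attachment · System – NIH/3T3 fibroblasts plus reporter T. cruzi · Doses – compound pinned at 50 nL/well, DMSO · Read-out basis – percent inhibition of parasite-derived β-gal signal · Signal – luminescent β-galactosidase signal after 60 min lysis · Also added – 5000 T. cruzi trypomastigotes/well · Medium – Low-serum DMEM with 2% FBS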
SKKanGAS inh: SKKanGAS growth inhibition; AID 1662; S. pyogenes SKKanGAS, kanamycin growth, BacTiter-Glo, 6 h; inhibition, % at 7.5 µM; actives 1.3% (n = 300,000);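 active = mean replicate score, as percent of positive control median, at least 50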;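 also: strain carries kanamycin resistance gene driven by streptokinase promoter and grows in 40 µg/ml kanamycin; loss of luminescence reflects streptokinase promoter inhibition or plain growth inhibition; 0% = median of DMSO wells and 100% = positive control at its reference dose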
Beta apoptosis: beta cell apoptosis inhibition | INS-1E cytokine-induced death, ATP luminescence, 48 h; percent of positive-control rescue, neutral wells zero | protection from apoptosis, % (no concentration beside the values) | AID 435005 | actives 0.8% (n = 300,000);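 active = Every replicate reaches about 75%, or at least half do and their mean reaches it too, limit read from the data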;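 also: 0% = cytokine-treated negative control wells and 100% = positive control rescue; higher means more ATP so stronger rescue from cytokine killing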
Lmaj promast: reduces viability of Leishmania major promastigotes; AID 1063; resazurin fluorescence viability; inhibition, % at 10 µM; actives 9% (n = 200,000); in the data active = inhibition above about 50%;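 also: promastigotes grown with compound for 44 hours at 28 °C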
CSC inhib: cancer stem cell inhibition; actives 1.1% (n = 300,000); inhibition, % at 7.5 µM; cancer stem cell-like cells viability, luminescence; AID 2717; in the data active = inhibition above about 75%; tested in HMLE shEcad cells
Mdm2 MdmX PPI: disrupts the human Mdm2-MdmX interaction. O15151+Q00987. SaOS-2 split-luciferase Mdm2/MdmX complementation, luminescence. inhibition, % at 8 µM. actives 3% (n = 330,000);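 active = inhibition of at least 50% at 8 µM in the primary screen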
Target sequence (O15151 whole entry, looked up): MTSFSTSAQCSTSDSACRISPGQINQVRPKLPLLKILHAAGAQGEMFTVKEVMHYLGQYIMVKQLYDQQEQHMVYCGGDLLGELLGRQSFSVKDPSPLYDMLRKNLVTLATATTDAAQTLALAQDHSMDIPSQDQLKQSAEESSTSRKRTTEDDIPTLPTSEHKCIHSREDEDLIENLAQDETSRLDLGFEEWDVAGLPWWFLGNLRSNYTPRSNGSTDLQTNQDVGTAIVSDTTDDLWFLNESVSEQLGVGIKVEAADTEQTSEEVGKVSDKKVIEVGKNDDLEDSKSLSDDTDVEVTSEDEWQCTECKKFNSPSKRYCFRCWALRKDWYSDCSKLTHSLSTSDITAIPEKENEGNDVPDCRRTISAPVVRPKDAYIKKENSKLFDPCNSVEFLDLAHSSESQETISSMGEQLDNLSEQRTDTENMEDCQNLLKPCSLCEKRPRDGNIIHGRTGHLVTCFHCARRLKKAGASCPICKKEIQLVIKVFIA
Target sequence (Q00987 whole entry, looked up): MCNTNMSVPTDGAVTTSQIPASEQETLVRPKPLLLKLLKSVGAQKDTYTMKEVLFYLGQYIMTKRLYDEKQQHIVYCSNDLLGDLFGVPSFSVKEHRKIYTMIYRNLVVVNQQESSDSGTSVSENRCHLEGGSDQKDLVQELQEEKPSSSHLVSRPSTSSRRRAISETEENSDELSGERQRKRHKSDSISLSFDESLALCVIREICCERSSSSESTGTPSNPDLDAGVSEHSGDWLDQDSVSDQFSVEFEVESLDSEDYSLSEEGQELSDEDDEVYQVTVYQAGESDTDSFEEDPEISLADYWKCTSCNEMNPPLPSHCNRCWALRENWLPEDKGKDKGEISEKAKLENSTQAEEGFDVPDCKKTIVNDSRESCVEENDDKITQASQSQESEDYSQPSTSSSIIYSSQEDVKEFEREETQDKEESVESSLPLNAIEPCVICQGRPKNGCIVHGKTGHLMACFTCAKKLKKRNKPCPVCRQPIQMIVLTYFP
An asterisk follows results filed as active; / = no result given. A selection: hits, their analogues and other compounds. The true share with any hit is near 9.4%.

SMILES	T cruzi inh	SKKanGAS inh	Beta apoptosis	Lmaj promast	CSC inhib	Mdm2 MdmX PPI
O=S(=O)(Cc1ccccc1)N1CCN(Cc2ccc(F)cc2Cl)CC1	6.5	-0.7	/	/	5.5	-9.3
CCOC(=O)c1ccc(NC(=O)c2ccccc2)cc1	0.0	-0.5	0.0	7.1	-7.3	-64.8
Cc1cc(C)c(S(=O)(=O)N2CCN(c3ccc([N+](=O)[O-])c(-n4nc(C)cc4C)c3)CC2)c(C)c1	60.8*	9.0	6.3	59.1*	2.0	18.1
O=C(CCC(=O)N1CCCC(Nc2ccccc2)C1)c1ccc(F)cc1 (stereo not given)	15.0	-5.2	1.0	/	1.8	11.3
O=S(=O)(NC(=NCc1ccccc1)c1ccccc1)c1ccc(Br)cc1	-2.4	52.4*	/	/	-8.9	26.1
Cc1cc(Br)ccc1NC(=O)CNC(=O)CN1C(=O)NC2(CCCCCC2)C1=O	8.7	-5.6	-9.3	-5.2	-6.6	-10.9
CCc1c(C)nc(Nc2nc(C)c3ccc(OC)cc3n2)[nH]c1=O	5.4	2.1	18.0	94.1*	8.0	39.4
COc1cccc2[nH]c3c(N4CCCCC4)ncnc3c12	15.8	2.7	10.3	96.4*	6.9	7.9
OC(COc1ccc(OCC(O)CN2CCN(Cc3ccccc3)CC2)cc1)CN1CCN(Cc2ccccc2)CC1 (stereo not given)	65.2*	0.3	18.8	/	0.3	32.6
O=C(CCc1nc2ccccc2n1-c1ccccc1)NCCO	-11.4	-3.2	-3.8	55.7*	-8.9	8.2
Clc1ccc2c(N/N=C/c3ccc(Br)cc3)ccnc2c1	47.0	112.6*	53.6	100.2*	97.8*	/
CCOC(=O)C1(CCCc2ccccc2)CCN(C(=O)Cc2nonc2C)CC1	16.2	-4.0	-1.4	21.4	-4.7	7.8
Cc1cccc(NC2=C/C(=N/S(=O)(=O)c3cccs3)c3ccccc3C2=O)c1	/	/	104.7*	18.7	119.1*	/
COCCN(C(=O)c1ccc(-c2ccc(Cl)cc2)o1)c1c(N)n(Cc2ccccc2)c(=O)[nH]c1=O	-0.8	-6.4	-0.1	/	-0.7	20.7
CCc1cc(C(=O)Nc2cc(S(=O)(=O)N(C)C)ccc2C)sc1C	0.8	-7.6	-4.1	98.8*	-3.0	9.0
COc1cc(C(CCN2CCOCC2)c2c(OC)cc(OC)c3c(C)cc(=O)oc23)cc(OC)c1OC (stereo not given)	14.7	-1.2	-6.8	/	1.2	20.1
COc1ccc(C2C(C#N)=C(N)N(N(C)C)C3=C2C(=O)CC(C)(C)C3)cc1OC (stereo not given)	-2.5	0.3	-0.9	/	-2.4	15.9
O=C(N/N=C\c1ccc(-c2ccccc2[N+](=O)[O-])o1)C1COc2ccccc2O1 (stereo not given)	-7.2	0.9	2.5	51.6*	-9.0	11.2
COC(=O)c1ccc(NC(=O)COc2ccc(C3C(C#N)=C(N)Oc4c3ccc3ccccc43)cc2OC)cc1 (stereo not given)	14.1	15.7	7.8	94.8*	-10.7	3.4
c1ccc(Nc2cccc(Nc3ccccc3)c2)cc1	64.9*	1.3	0.1	30.2	-9.0	-23.0
O=C(c1nc2ccc(Cl)cn2c1CNCC[C@@H]1C[C@@H]2C=C[C@H]1C2)N1CCCCCCC1	31.4	-3.9	-16.8	70.1*	3.5	39.9
O=C(O)c1cc2c(s1)CCCC2	-1.7	-0.1	1.9	-6.7	-10.4	13.1
CCOC(=O)c1sc(NC(C)=O)cc1C	1.0	4.2	-1.9	-2.9	2.6	-14.9
CCC(C)N1C(=O)CN(C2CCCCCC2)C(=O)C1c1ccccc1F (stereo not given)	25.4	2.6	/	18.9	/	2.5
Cc1ccc(S(=O)(=O)N(C)c2ccc(C(=O)N3CCN(Cc4ccc5c(c4)OCO5)CC3)cc2)cc1	47.3	-4.9	-9.8	99.8*	19.0	27.0
SMILES	T cruzi inh	SKKanGAS inh	Beta apoptosis	Lmaj promast	CSC inhib	Mdm2 MdmX PPI
CC(C)=CCC/C(C)=C/C=N/NC(=O)c1ccccc1[N+](=O)[O-]	-12.3	-0.1	-3.3	94.4*	0.6	-16.5
COc1ccc(N2CCN(C(=S)NC(=O)c3cccs3)CC2)c([N+](=O)[O-])c1	10.4	51.7*	9.6	2.8	27.3	-0.9
CC(C)C(C(=O)NCC1CCCO1)N(C(=O)CNS(=O)(=O)c1ccccc1)c1ccc(F)cc1 (stereo not given)	-6.4	8.7	2.0	/	10.0	10.9
O=C(/C=C1\SC(=O)N(CC(=O)Nc2ccc(F)cc2)C1=O)Nc1ccc(Cl)cc1	-18.7	-5.7	/	52.5*	1.5	-40.1
Cc1cc(/C=C2/NC(=O)N(Cc3ccccc3F)C2=O)c(C)n1C(C)C	56.6*	4.0	0.8	-4.6	10.7	13.6
COc1cc(NS(=O)(=O)c2cn(C)cn2)cc(OC)c1	-2.5	0.3	-0.7	/	-6.8	5.2
COc1cc(C2C(C#N)=C(N)N(N(C)C)C3=C2C(=O)CC(C)(C)C3)ccc1O (stereo not given)	-3.1	-2.6	2.6	/	1.2	18.6
